Experimental data reported in the array DNA melting data of Ke et al. (doi:10.1101/2024.01.08.574731).

Columns and labels:
[1] = folding enthalpy; higher = less favourable; fluorescence melt of hairpins on a sequencing array, two-state fit; conditions: sodium 0.088 M
Summary of the method: (§1)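 Cy3 signals were normalised both to pre-quench Cy3 and to control constructs. They came from library hairpins carrying annealed Cy3 and quencher oligos on a sequenced MiSeq flow cell, imaged in 50 mM Na-HEPES pH 8.0, 25 mM NaCl, in 2.5 °C steps up to 60 °C. Bootstrapped two-state fits gave melting temperature and folding enthalpy, and four replicates were combined by inverse variance. Fitted temperatures were then raised by 9.35 °C to match UV melts.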

[2] = melting temperature; fluorescence melt of hairpins on a sequencing array, two-state fit, raised by 9.35 °C to match UV melts; conditions: sodium 0.088 M
Summary of the method: as §1

Sequence	folding enthalpy [1]	Tm [2]
GGGTCTGGAAACGGATCC ((.((.(....).)).))	-33 kcal/mol	41.8 °C
GTGTGTGGAAACGCACAC (((((.(....).)))))	-36.2 kcal/mol	56.5 °C
GCGGCTCCCCGC ((((....))))	-22.1 kcal/mol	54.8 °C
GACTAACCGAAAGGTGTC (((..(((....))))))	-18.3 kcal/mol	41.4 °C
GGTAATGGAAACATTGCC ((.((((....)))).))	-29.2 kcal/mol	46.7 °C
GCGGTATCGAAAGATCGC (((..(((....))))))	-24.1 kcal/mol	47.1 °C
GATCTCTATCGAGATC ((((((....))))))	-39.4 kcal/mol	51.1 °C
GACTTACGAAAGTAGTC (((.(((....))))))	-26.8 kcal/mol	43.1 °C
GACCCCGAAAGGGAGGTC ((((((....)))..)))	-21.8 kcal/mol	49.4 °C
GCAGTCGAAAGACCATGC ((((((....)))..)))	-16.2 kcal/mol	35.1 °C
GACCATACGAAAGTAGTC (((..(((....))))))	-9.93 kcal/mol	25.7 °C
GCCCACACGAAAGTGGGC (((..(((....))))))	-26.4 kcal/mol	68 °C
GGTTGGGGAAACCTGACC (((..((....))..)))	-22.5 kcal/mol	44.1 °C
GCTGCAGGAAACCGCAAC (.(((.(....).))).)	-14.6 kcal/mol	27.3 °C
GCGTGGCGAAAGCGGCGC (((..((....))..)))	-40.4 kcal/mol	67.7 °C
GATCACACGTGTGATC ((((((....))))))	-43.5 kcal/mol	57.7 °C
GATCGGGCTCCGATC ((((((...))))))	-35.8 kcal/mol	58.3 °C
CGATCGGAAACGAGGTCG ((((((....)))..)))	-13.5 kcal/mol	31 °C
GATCCCGGACGGGATC ((((((....))))))	-34.5 kcal/mol	68.5 °C
TCACGGAAACGTGA (((((....)))))	-19.9 kcal/mol	50.9 °C
GTTTGTCGAAAGACAAC (((.(((....))))))	-14.3 kcal/mol	47.5 °C
GGGCGTACGAAAGTACCC (((..(((....))))))	-17.4 kcal/mol	50.2 °C
GCGGCAGGAAACCACCGC ((((..(....)..))))	-25.9 kcal/mol	45.2 °C

Sequence	folding enthalpy [1]	Tm [2]
GATCAGGGTCTGATC ((((((...))))))	-24.1 kcal/mol	49.7 °C
GTCGACGAAAGTCGCGAC ((((((....)))..)))	-12.6 kcal/mol	57.4 °C
GTTCCGCGAAAGCGAAC (((.(((....))))))	-14.7 kcal/mol	50.8 °C
GTGCTTGAAAAAGCAC ((((((....))))))	-27.9 kcal/mol	63.3 °C
GAGCGCGGAAACGCGCCC (.(((((....))))).)	-5.64 kcal/mol	59.7 °C
GCATGTCGAAAGACCTGC (((.(((....))).)))	-37.4 kcal/mol	50.6 °C
GGTATGCGAAAGCACACC (((.(((....))).)))	-27.7 kcal/mol	49.7 °C
GATCGGGTTACCGATC ((((((....))))))	-35.8 kcal/mol	67.3 °C
GAGAACGAAAGTTGTCTC ((((((....)))..)))	-27.2 kcal/mol	43.5 °C
GCTTCCGAAAGGACGAGC ((((((....)))..)))	-18.8 kcal/mol	37.6 °C
GACTATCCGAAAGGAGTC (((..(((....))))))	-17 kcal/mol	34.1 °C
GCCTGAGAAATCAGGC ((((((....))))))	-39.2 kcal/mol	62.5 °C
GTAGCAGGAAACTGCCAC ((.((((....)))).))	-14.3 kcal/mol	36.7 °C
GTAACCCGAAAGGGGTAC (((.(((....))).)))	-30.9 kcal/mol	57.6 °C
GAATGTGAAAACATTC ((((((....))))))	-35.2 kcal/mol	51.3 °C
GCGTACGGAAACACACGC ((((..(....)..))))	-28.7 kcal/mol	38.8 °C
GCGCGAGGAAACTCGCAC (.(((((....))))).)	-11.4 kcal/mol	49.4 °C
GGATTCGAAAGAAGCTCC ((((((....)))..)))	-14.2 kcal/mol	32.8 °C
GGTCGTCCGAAAGGAACC (((..(((....))))))	-9.14 kcal/mol	26.3 °C
GTAGGCGAAAGCCGTTAC ((((((....)))..)))	-8.81 kcal/mol	39.8 °C
GCGTAGGCGAAAGCCCGC (((..(((....))))))	-19.7 kcal/mol	61.9 °C
GGCTGCGGAAACGCAACC ((.((((....)))).))	-22.3 kcal/mol	54.7 °C
GTTGGGGAAACCCAAC ((((((....))))))	-36.8 kcal/mol	60 °C

Sequence	folding enthalpy [1]	Tm [2]
GGCTTTCGAAAGAAGGCC (((.(((....))).)))	-40.9 kcal/mol	56.7 °C
GACCGCCGAAAGGCTGTC (((.(((....))).)))	-20.6 kcal/mol	55.5 °C
GATGGACGAAAGTCATC (((.(((....))))))	-17.9 kcal/mol	45.7 °C
GATCTTTACAAGATC ((((((...))))))	-33.2 kcal/mol	46.4 °C
GCAGACCGAAAGGTTGC (((.(((....))))))	-28.9 kcal/mol	53.5 °C
GACGCTGGAAACAACGTC ((((.((....)).))))	-39.4 kcal/mol	45.5 °C
GCCGCGCGAAAGCGTCGC ((..(((....)))..))	-10.1 kcal/mol	58 °C
GAATGCGAAAGCAATTTC ((((((....)))..)))	-9.54 kcal/mol	30.6 °C
GCGAGGGGAAACCCTTGC ((.((((....)))).))	-35.8 kcal/mol	55.6 °C
GCTACCGAAAGGTTCAGC ((((((....)))..)))	-16.3 kcal/mol	35.5 °C
GATCTAACGCTAGATC ((((((....))))))	-20.7 kcal/mol	38.1 °C
GATCGTGTGACGATC ((((((...))))))	-40.1 kcal/mol	54.7 °C
GATCGACAGTCGATC ((((((...))))))	-40.4 kcal/mol	49.8 °C
GCAGTGCGAAAGCTCGGC ((.(.((....)).).))	-25.6 kcal/mol	54.3 °C
GGCGAGAAATCGCC (((((....)))))	-26.4 kcal/mol	65.5 °C
GGAGCCGGAAACGGCTTC (.(((((....))))).)	-15 kcal/mol	60.8 °C
GGATAGCGAAAGCTGTCC (((.(((....))).)))	-42.1 kcal/mol	59.3 °C
GCTCTGCGAAAGCATAGC (((.(((....))).)))	-41.8 kcal/mol	49.8 °C
GCGATGAATCGC ((((....))))	-26.2 kcal/mol	52.4 °C
GACGACGAAAGTCCCGTC ((((((....)))..)))	-16.6 kcal/mol	34.3 °C
GATCACGACGGTGATC ((((((....))))))	-37.8 kcal/mol	59.8 °C
GATCGGGGCACCGATC ((((((....))))))	-34.9 kcal/mol	65.9 °C
GATCGTCGTGACGATC ((((((....))))))	-50 kcal/mol	63.4 °C
